Data set [1] can be described thus: Oral bioavailability in C57BL/6 mouse at 60 umol/kg dosed in HS15/propylenglycol/citrate buffer, pH 4.75, 50 mM (10/5/85, v/v/v) by LC/MS/MS analysis. The conditions noted are these: in vivo. Type of data set: ADME, organism-based. An outline of the steps: (§1)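 Oral gavage (10 mL/kg) to male C57BL/6 mice with iv reference segment (2 μmol/kg, NMP/blank plasma 10:90). Noncompartmental analysis of LC-MS/MS blood profiles, 1/Y weighting; %F = dose-normalized oral AUC / dose-normalized iv AUC × 100, assuming linear pharmacokinetics between doses.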

Data set [2] can be described thus: Oral bioavailability in C57BL/6 mouse at 6 umol/kg dosed in HS15/propylenglycol/citrate buffer, pH 4.75, 50 mM (10/5/85, v/v/v) by LC/MS/MS analysis. In kind it is ADME, organism-based. The conditions noted are these: in vivo. An outline of the steps: as §1
The nature of data set [3]: Drug uptake in C57BL/6 mouse blood at 6 umol/kg, po dosed in HS15/propylenglycol/citrate buffer, pH 4.75, 50 mM (10/5/85, v/v/v) measured 1 hr post dosing by LC/MS/MS analysis. In kind it is ADME, organism-based. The conditions noted are these: read-out: Drug uptake. In outline:
(§2)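 Male C57BL/6 mice dosed by oral gavage, 10 mL/kg. Blood sampled 0.25, 0.5, 1, 2, 4, 6 h; brain at 1 and/or 4 h; n = 3 per time. Blood acetonitrile-precipitated, brain water-homogenized then precipitated; LC-MS/MS with weighted linear calibration.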

Data set [4] relates to Brain. The experiment in a line: Drug uptake in C57BL/6 mouse brain at 6 umol/kg, po dosed in HS15/propylenglycol/citrate buffer, pH 4.75, 50 mM (10/5/85, v/v/v) measured 4 hrs post dosing by LC/MS/MS analysis. Type of data set: ADME, organism-based. Conditions: in vivo, pH 4.75, 4 h. In outline:
as §2

The nature of data set [5]: Drug uptake in C57BL/6 mouse blood at 6 umol/kg, po dosed in HS15/propylenglycol/citrate buffer, pH 4.75, 50 mM (10/5/85, v/v/v) measured 4 hrs post dosing by LC/MS/MS analysis. Type of data set: ADME, organism-based. Conditions: read-out: Drug uptake. In outline: as §2
Data set [6] is described as follows: Ratio of drug uptake in brain to blood in C57BL/6 mouse at 6 umol/kg, po dosed in HS15/propylenglycol/citrate buffer, pH 4.75, 50 mM (10/5/85, v/v/v) measured 1 hr post dosing by LC/MS/MS analysis. In kind it is ADME, organism-based. An outline of the steps:
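Male C57BL/6 mice received the dose by oral gavage at 10 mL/kg. Blood and brain were collected at 1 and/or 4 h postdose. Brain was homogenised in water, and both matrices were extracted by acetonitrile precipitation and quantified by LC-MS/MS. The ratio is mean brain (nmol/g) over mean blood (nmol/mL) concentration, n = 3.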

For data set [7], the system named is Brain. As to the kind of experiment: Drug uptake in C57BL/6 mouse brain at 60 umol/kg, po dosed in HS15/propylenglycol/citrate buffer, pH 4.75, 50 mM (10/5/85, v/v/v) measured 1 hr post dosing by LC/MS/MS analysis. Conditions: in vivo, pH 4.75, 1 h. In kind it is ADME, organism-based. An outline of the steps:
as §2

The nature of data set [8]: Drug uptake in C57BL/6 mouse blood at 60 umol/kg, po dosed in HS15/propylenglycol/citrate buffer, pH 4.75, 50 mM (10/5/85, v/v/v) measured 4 hrs post dosing by LC/MS/MS analysis. Type of data set: ADME, organism-based. The conditions noted are these: read-out: Drug uptake. An outline of the steps: as §2
Data set [9] has as its target Cathepsin D (Homo sapiens, UniProt P07339). As to the kind of experiment: Inhibition of human recombinant CatD using Mca-GKPILFFRLK(DNP)-dR-NH2 as substrate after 1 hr by fluorescence analysis.
A short description of data set [10]: AUC (0 to infinity) in C57BL/6 mouse at 6 umol/kg, po dosed in carboxymethyl cellulose 0.5% w/v in water/Tween 80 (99.5/0.5, v/v) by LC/MS/MS analysis. In kind it is ADME, organism-based. The arrangement: dose 6 umol/kg, time infinity, route oral. Conditions: in vivo. An outline of the steps:
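Male C57BL/6 mice were dosed by oral gavage at 10 mL/kg. Blood was sampled at 0.25, 0.5, 1, 2, 4 and 6 h postdose, extracted by acetonitrile precipitation and quantified by LC-MS/MS (typical LLOQ 0.4 ng/mL). AUCinf was obtained by noncompartmental analysis of concentration–time profiles, weighting 1/Y, with at least three terminal log-linear points.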

For data set [11], the system named is Brain. The experiment in a line: Drug uptake in C57BL/6 mouse brain at 60 umol/kg, po dosed in carboxymethyl cellulose 0.5% w/v in water/Tween 80 (99.5/0.5, v/v) measured 1 hr post dosing by LC/MS/MS analysis. Conditions: in vivo. In kind it is ADME, organism-based. An outline of the steps: as §2
Data set [12] is described as follows: Ratio of drug uptake in brain to blood in C57BL/6 mouse at 60 umol/kg, po dosed in carboxymethyl cellulose 0.5% w/v in water/Tween 80 (99.5/0.5, v/v) measured 1 hr post dosing by LC/MS/MS analysis. Type of data set: ADME, organism-based. An outline of the steps:
as §2

A short description of data set [13]: Ratio of drug uptake in brain to blood in C57BL/6 mouse at 60 umol/kg, po dosed in carboxymethyl cellulose 0.5% w/v in water/Tween 80 (99.5/0.5, v/v) measured 4 hrs post dosing by LC/MS/MS analysis. Type of data set: ADME, organism-based. An outline of the steps: as §2
For data set [14], the system named is Brain. As to the kind of experiment: Drug uptake in C57BL/6 mouse brain at 2 umol/kg, iv dosed in N-methyl pyrrolidone/blank plasma (10:90 v/v) measured 1 hr post dosing by LC/MS/MS analysis. Type of data set: ADME, organism-based. Conditions: in vivo. An outline of the steps: (§3)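 Male C57BL/6 mice, saphenous vein injection under light anesthesia, 5 mL/kg. Blood at 5, 30 min and 1, 2, 4, 6, 8 h; brain at 5 min, 1, 4, 8 h; n = 3/time. LC-MS/MS after acetonitrile precipitation (brain water-homogenized). Noncompartmental analysis, 1/Y weighting, terminal slope from ≥3 points.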

Data set [15] is described as follows: Drug uptake in C57BL/6 mouse blood at 2 umol/kg, iv dosed in N-methyl pyrrolidone/blank plasma (10:90 v/v) measured 4 hrs post dosing by LC/MS/MS analysis. In kind it is ADME, organism-based. The conditions noted are these: read-out: Drug uptake. An outline of the steps:
as §3

A short description of data set [16]: Ratio of drug uptake in brain to blood in C57BL/6 mouse at 2 umol/kg, iv dosed in N-methyl pyrrolidone/blank plasma (10:90 v/v) measured 1 hr post dosing by LC/MS/MS analysis. Type of data set: ADME, organism-based. An outline of the steps:
as §3

Data set [17] in a line: Ratio of drug uptake in brain to blood in C57BL/6 mouse at 2 umol/kg, iv dosed in N-methyl pyrrolidone/blank plasma (10:90 v/v) measured 4 hrs post dosing by LC/MS/MS analysis. Type of data set: ADME, organism-based. An outline of the steps: as §3
The subject of data set [18] is Brain. The experiment in a line: Drug uptake in C57BL/6 mouse brain at 6 umol/kg, po dosed in carboxymethyl cellulose 0.5% w/v in water/Tween 80 (99.5/0.5, v/v) measured 1 hr post dosing by LC/MS/MS analysis. The conditions noted are these: in vivo. Type of data set: ADME, organism-based. An outline of the steps:
as §2

Data set [19] relates to Brain. The experiment in a line: Drug uptake in C57BL/6 mouse brain at 6 umol/kg, po dosed in carboxymethyl cellulose 0.5% w/v in water/Tween 80 (99.5/0.5, v/v) measured 4 hrs post dosing by LC/MS/MS analysis. In kind it is ADME, organism-based. The conditions noted are these: in vivo. In outline: as §2
The nature of data set [20]: Drug uptake in C57BL/6 mouse blood at 6 umol/kg, po dosed in carboxymethyl cellulose 0.5% w/v in water/Tween 80 (99.5/0.5, v/v) measured 4 hrs post dosing by LC/MS/MS analysis. Type of data set: ADME, organism-based. Conditions: read-out: Drug uptake. In outline: as §2
Data set [21] is described as follows: Ratio of drug uptake in brain to blood in C57BL/6 mouse at 6 umol/kg, po dosed in carboxymethyl cellulose 0.5% w/v in water/Tween 80 (99.5/0.5, v/v) measured 4 hrs post dosing by LC/MS/MS analysis. Type of data set: ADME, organism-based. In outline:
as §2

The target in data set [22] is Beta-secretase 1 (Homo sapiens, UniProt P56817).

The values that follow come from ChEMBL document CHEMBL2046351, “Discovery of cyclic sulfone hydroxyethylamines as potent and selective β-site APP-cleaving enzyme 1 (BACE1) inhibitors: structure-based design and in vivo reduction of amyloid β-peptides” (J Med Chem, 2012).

pIC50: −log10 of the molar value.

Beta-secretase 1, sequence (P56817 whole entry): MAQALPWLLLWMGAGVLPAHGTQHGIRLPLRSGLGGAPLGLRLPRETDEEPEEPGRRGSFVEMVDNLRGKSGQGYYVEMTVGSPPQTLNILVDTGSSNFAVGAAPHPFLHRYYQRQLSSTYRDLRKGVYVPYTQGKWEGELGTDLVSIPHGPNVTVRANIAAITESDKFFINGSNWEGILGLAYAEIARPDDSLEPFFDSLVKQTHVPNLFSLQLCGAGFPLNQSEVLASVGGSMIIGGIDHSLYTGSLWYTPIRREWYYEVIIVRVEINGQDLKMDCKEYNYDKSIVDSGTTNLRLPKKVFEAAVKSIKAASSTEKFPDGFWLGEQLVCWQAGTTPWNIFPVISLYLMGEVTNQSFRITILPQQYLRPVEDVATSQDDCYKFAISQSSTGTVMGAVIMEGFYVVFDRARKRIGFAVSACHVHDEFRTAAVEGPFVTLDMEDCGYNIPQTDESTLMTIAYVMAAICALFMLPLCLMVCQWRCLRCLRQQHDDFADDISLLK
Cathepsin D, sequence (P07339 65-162 limits assumed): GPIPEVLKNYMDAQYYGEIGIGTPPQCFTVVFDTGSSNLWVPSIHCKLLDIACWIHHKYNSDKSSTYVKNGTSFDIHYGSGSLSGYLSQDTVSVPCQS
Cathepsin D, sequence (P07339 169-412 limits assumed): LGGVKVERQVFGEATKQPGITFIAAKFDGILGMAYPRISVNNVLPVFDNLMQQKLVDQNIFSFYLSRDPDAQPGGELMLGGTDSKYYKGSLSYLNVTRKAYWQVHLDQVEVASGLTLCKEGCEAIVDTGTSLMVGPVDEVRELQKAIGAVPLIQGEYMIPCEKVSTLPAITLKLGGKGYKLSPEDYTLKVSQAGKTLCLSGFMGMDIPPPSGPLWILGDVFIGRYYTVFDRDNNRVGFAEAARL

Take `CC(C)(C)c1cccc(CN[C@H]2CS(=O)(=O)C[C@@H](Cc3cc(F)c(N)c(OC(C(F)(F)F)C(F)(F)F)c3)[C@@H]2O)c1`: the bioavailability was found to be 33% in data set [1] and 32% in [2]. The concentration at 1 h in data set [3] amounted to 60 nM. Further, the Drug uptake in [4] is 0.01 nmol/g; in [7], 0.23 nmol/g. Also, the concentration at 4 h worked out at 30 nM in data set [5] and 190 nM in data set [8]. In addition, the Kp at 1 h in [6] was found to be 0.3.

As for `CC(C)(C)c1cccc(CN[C@H]2CS(=O)(=O)C[C@@H](Cc3cc(F)c(N)c(OCC(F)(F)F)c3)[C@@H]2O)c1`, the pIC50 in data set [9] was 6.16; in data set [22] it was 8.22. In data set [10], this compound had an AUC(0-inf) of 0.466 µM·h. For the same compound, the Drug uptake is given as 1.19 nmol/g in data set [11], 0.11 nmol/g in data set [14], 0.08 nmol/g in [18] and 0.11 nmol/g in data set [19]. Further, the Kp at 1 h in data set [12] worked out at 0.3; in [16], 1.8. The figures for the Kp at 4 h in data set [13], in data set [17] and in data set [21] were 0.3, 1 and 11, respectively. Besides, the concentration at 4 h in data set [15] and in data set [20] was 10 nM throughout.

In general, bioavailability refers to dose-corrected exposure relative to a reference, in per cent. A lower bioavailability goes with little systemic uptake. By Kp is commonly meant tissue or fluid exposure divided by exposure in the circulation. In general, pIC50 refers to the IC50 on a negative log10 scale, so that one unit is a factor of ten. As usually defined, the AUC(0-inf) is the area under the concentration-time curve extrapolated to infinity. A lower AUC(0-inf) goes with low exposure.
